NPY1 pot ag – potentiators or agonists of human neuropeptide Y receptor Y1. NPY-Y1 expressing cells, potentiator/agonist activation. P25929. AID 1304. activation, % at 3.6 µM. actives 0.37% (n = 220,000); in the data active = activation above about 33%, passing the limit was not always enough;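 also: cells stimulated with NPY at EC10 then isoproterenol at EC100; 0% = low agonist plus stimulus and 100% = saturating agonist plus stimulus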
Target sequence (P25929 whole entry, looked up): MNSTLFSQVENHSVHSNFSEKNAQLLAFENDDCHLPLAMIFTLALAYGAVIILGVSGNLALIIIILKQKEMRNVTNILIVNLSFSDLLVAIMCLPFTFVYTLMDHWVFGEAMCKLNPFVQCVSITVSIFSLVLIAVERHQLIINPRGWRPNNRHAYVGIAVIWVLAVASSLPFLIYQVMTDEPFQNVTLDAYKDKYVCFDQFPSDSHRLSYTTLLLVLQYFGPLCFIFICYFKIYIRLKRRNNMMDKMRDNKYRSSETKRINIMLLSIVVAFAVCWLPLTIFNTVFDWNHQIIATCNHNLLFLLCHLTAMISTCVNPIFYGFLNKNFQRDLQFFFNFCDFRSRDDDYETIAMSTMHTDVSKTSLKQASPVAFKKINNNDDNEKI
NPY-Y2 PAM-ag – potentiates or activates human NPY-Y2 receptor; P49146; cells expressing NPY-Y2, potentiator/agonist read-out; activation, % at 3.6 µM; actives 0.45% (n = 220,000); AID 1359; in the data active = activation above about 27%;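 also: cells stimulated with NPY near EC25 plus isoproterenol at EC100; 0% = vehicle plus submaximal agonist and 100% = vehicle plus saturating agonist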
NPY Y1 blocker – antagonists of human neuropeptide Y receptor Y1; HEK293-CNG Y1 cells, membrane potential fluorescence; NPY at EC95, then isoproterenol; inhibition, % at 3.6 µM; actives 1% (n = 200,000);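 active = inhibition above the campaign mean inhibition of all tested compounds plus 3 SD, cut at about 20% in these data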;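 also: 0% = DMSO wells given NPY plus isoproterenol and 100% = isoproterenol alone without NPY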
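Material: HEK293 cells co-expressing NPY Y1 receptor and cyclic-nucleotide gated channel. Timing: compound incubation 1 h at room temperature, readout 45 min post-stimulation. Signal: fluorescence, membrane potential probe.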
NPY Y2 blocker – NPY-Y2 (human) receptor antagonism | P49146 | NPY-Y2 expressing cells, antagonist mode | inhibition, % at 2.7 µM | actives 0.99% (n = 140,000) | AID 793;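 also: 0% = vehicle with agonist challenge and 100% = reference antagonist with challenge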
NPY1 antag conf – confirmation of human neuropeptide Y receptor Y1 antagonists; shares compounds with NPY Y1 blocker; HEK293-CNG NPY-Y1, membrane potential fluorescence, cAMP; NPY challenge against isoproterenol-raised cAMP; inhibition, % at 3.6 µM; actives 21% (n = 1,200); in the data active = inhibition above about 20%;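 also: 0% = vehicle with agonist plus stimulus and 100% = stimulus alone without agonist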
NPY2 antag ctr – human NPY-Y2 antagonism in NPY-Y1 counter-screen; shares compounds with NPY Y1 blocker; HEK293 NPY-Y2 CNG membrane potential fluorescence; cells given NPY, then isoproterenol; inhibition, % at 3.6 µM; actives 28% (n = 1,200);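 also: 0% = DMSO with agonist challenge and 100% = reference antagonist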
Active calls of the source: *; . = not tested or not shown. In the library only some 1.8% were active in any assay of this set; here they are far more common. Rule as the data show it, unless noted: active = inhibition above about 17%; inactive = the rest.

SMILES | NPY1 pot ag | NPY-Y2 PAM-ag | NPY Y1 blocker | NPY Y2 blocker | NPY1 antag conf | NPY2 antag ctr
Cc1nc(Nc2ccc(O)cc2)c2c3c(sc2n1)CCCC3 | 11.1 | 3.9 | . | . | . | .
CCCN(CCC)C(=O)C1CC(=O)OC12CCCCC2 (centres undefined) | 10.0 | -4.5 | -0.3 | . | . | .
CC(C(=O)Nc1c2c(cc3c1CCC3)CCC2)N1CCCC1 (centres undefined) | -36.7 | -14.8 | 20.2* | 9.5 | 12.6 | 7.6
Cc1c(NC(=O)/C(C#N)=C/c2ccc(-c3cccc(Cl)c3)o2)c(=O)n(-c2ccccc2)n1C | 12.8 | 1.9 | 25.6* | 15.0 | 10.8 | 6.3
Cc1ccc(C2CC(C(F)(F)F)n3nc(C(=O)Nc4c(C)n(C)n(-c5ccccc5)c4=O)cc3N2)cc1 (centres undefined) | 6.3 | -0.3 | 4.0 | . | . | .
COc1ccc(CN(CCC(c2ccccc2)c2ccc(OC(C)C)cc2)C(=O)CCl)cc1OC (centres undefined) | 5.2 | 4.7 | 6.8 | 7.6 | . | .
COc1ccc(N/N=C(\C=N\O)C(=O)c2ccc(OC)cc2)cc1 | -29.9 | -9.3 | 32.1* | -1.2 | 4.2 | 16.5
CCOC(=O)C1(Cc2ccccc2C(F)(F)F)CCN(C2CCN(C(C)=O)CC2)CC1 | 4.2 | -10.6 | 4.4 | . | . | .
CCOc1ccc(S(=O)(=O)NCCC(=O)OCC(=O)Nc2cc(C)on2)cc1 | -5.1 | -21.9 | . | . | . | .
COc1ccc(C[C@H]2CN3C(=NC[C@@H]3C(C)C)N2CCNC(=O)CCC2CCCCC2)cc1 | -1.1 | -2.9 | 2.6 | . | . | .
CCOc1ccc(N(CC(=O)Nc2ccccc2C(=O)NC(C)CC)S(C)(=O)=O)cc1 (centres undefined) | -10.3 | 14.7 | 2.7 | 3.2 | . | .
OCCC1CN(Cc2ccc3c(c2)CCO3)CCN1Cc1ccc(F)cc1 (centres undefined) | -16.6 | -6.1 | 5.0 | . | . | .
CCn1c(NCc2cccc(OC)c2OC)nc2ccccc21 | 9.6 | 2.2 | 11.1 | 1.1 | . | .
O=C(NCCN1C(=O)S/C(=C\c2ccccc2F)C1=O)C1CCN(S(=O)(=O)c2cccs2)CC1 | 2.5 | -4.2 | 20.3* | 14.9 | 8.9 | 10.1
Clc1ccc(CN(CC2CCCO2)C(c2cccs2)c2nnnn2C2CCCC2)cc1 (centres undefined) | -16.3 | -2.2 | 40.0* | 11.3 | 12.8 | 15.6
Cc1nc(NCc2ccccn2)c2c3c(sc2n1)CCCC3 | 6.8 | -12.8 | 45.8* | . | 14.9 | 8.9
CC(=O)N(Cc1ccc(Br)cc1)c1cccc(C)c1C | -11.1 | 2.0 | 33.5* | . | 1.4 | 5.3
O=C(COC(=O)c1ccc(O)cc1)Nc1ccccc1-c1ccccc1 | -3.9 | -1.7 | 2.4 | 5.7 | . | .
Cc1ccc(S(=O)(=O)Cn2nnnc2C(C(C)C)N2CCSCC2)cc1 (centres undefined) | 13.8 | 3.1 | 21.2* | -0.3 | 0.1 | 2.1
Cn1nc(C(=O)Nc2cccc(C(F)(F)F)c2)c2ccccc2c1=O | -50.3 | -65.7 | 29.1* | 13.2 | 16.6 | 8.6
O=C(c1ccco1)N1CCN(S(=O)(=O)c2ccc(S(=O)(=O)NC3CCCC3)cc2)CC1 | -17.0 | 7.5 | 20.3* | 11.0 | 4.3 | 2.4
Cc1ccc(S(=O)(=O)NC(=O)N(C)C2CCCCC2)cc1 | 4.3 | -0.5 | . | . | . | .
CC(C)(C)n1nnnc1C(c1cccs1)N(Cc1ccccc1)Cc1cccnc1 (centres undefined) | -11.0 | -22.1 | 25.7* | 2.9 | 8.8 | 2.7
CCC1CCCCN1S(=O)(=O)c1ccc(C(=O)Nc2nnc(-c3ccccc3Cl)o2)cc1 (centres undefined) | 5.3 | 16.7 | 2.1 | -2.9 | . | .
COc1cccc(NC(=O)NC(C)C2CC3CCC2C3)c1 (centres undefined) | -8.6 | -16.4 | 23.5* | . | 2.7 | 34.3*
SMILES | NPY1 pot ag | NPY-Y2 PAM-ag | NPY Y1 blocker | NPY Y2 blocker | NPY1 antag conf | NPY2 antag ctr
Cc1ccc(CC(=O)NCCS(=O)c2ccc(C)cc2)cc1 (centres undefined) | -15.7 | 5.6 | -1.4 | . | . | .
Cc1ccc(-c2csc(NC(=O)N3CCOCC3)n2)cc1 | 9.0 | 4.8 | 1.3 | . | . | .
Cc1ccccc1NC(=O)c1sc2nc3c(c(-c4ccco4)c2c1N)CCCC3 | -8.2 | -0.8 | 23.5* | 1.6 | 2.4 | 3.9
COCCCNC(=O)c1ccc(C(=O)NCCCOC)cc1 | 8.2 | 1.1 | 0.6 | 0.2 | . | .
CCOC(=O)c1c(NC(=O)CSc2nnc(C)s2)sc2c1CCC(CC)C2 (centres undefined) | -58.1 | -22.7 | 33.8* | 9.5 | 14.8 | 17.6*
Cc1ccc(N=Cc2c(O)n(-c3cc(Cl)ccc3N3CCOCC3)c(=O)c3ccccc23)cc1C | -80.0 | -33.8 | 22.2* | 5.9 | 15.2 | 26.9*
O=C(Nc1ccc2nc(-c3ccc(Br)o3)[nH]c2c1)c1cccs1 | -13.8 | -19.2 | 21.5* | 5.9 | 2.4 | 7.9
CCOC(=O)c1cc2c(=O)n3ccccc3nc2n(CCCOC)c1=NC(=O)c1ccncc1 | 6.7 | 1.8 | 3.1 | . | . | .
CC(=O)c1c(C)nc2sc3c(=N)n(N)cnc3c2c1-c1ccc(Cl)cc1 | -37.0 | -3.9 | 14.8 | 11.7 | . | .
CCN(c1cccc(C(F)(F)F)c1)S(=O)(=O)c1ccc2c(c1)CCN2C(=O)C1CC1 | -49.6 | -7.6 | 23.7* | 13.8 | 14.1 | 13.2
O=C(NCCc1ccncc1)c1ccccc1F | 7.1 | -4.7 | 10.9 | 2.0 | . | .
COc1ccccc1CCNC(=O)c1nc(-c2cccs2)no1 | -11.2 | -17.7 | 23.8* | . | 8.2 | 4.9
Cc1ccccc1OCc1n(CC(=O)OC2CC(C)CCC2C(C)C)c2ccccc2[n+]1C (centres undefined) | -35.1 | -16.6 | 29.2* | . | 35.6* | 41.7*
NCCOc1ccc(C23CC4CC(CC(C4)C2)C3)cc1 | -34.1 | -14.0 | 22.0* | . | 20.5* | 35.3*
Cc1cc2cc(C)c(NCCNC(=O)c3cccc(F)c3)nc2cc1C | -69.5 | -56.1 | 39.7* | . | 28.3* | 11.7
Cc1cccc(NC(=S)NC(=O)c2cc(-c3ccccc3)nc3ccccc23)c1 | -14.0 | -2.7 | 20.8* | 7.5 | 15.5 | 19.8*
C=C(C)CNC(=S)NN=C1c2ccccc2-c2ccccc21 | -53.8 | -37.1 | 32.8* | . | 35.9* | 69.3*
O=C(Nc1ccc2c(c1)OCO2)c1cc(-c2cccnc2)nc2ccccc12 | -14.3 | -17.3 | 6.6 | . | . | .
CCOC(=O)c1c(NC(=O)C2COc3ccccc3O2)sc(C(C)=O)c1C (centres undefined) | 10.7 | 15.1 | -1.0 | 4.1 | . | .
Cc1ccc(C)c(OCC(=O)N/N=C/c2c(C)nn(-c3ccccc3)c2Cl)c1 | -5.4 | -17.9 | 21.1* | 11.9 | 5.3 | 12.3
C(=C\c1ccccc1)/CN1CCN(c2ncnc3c2oc2ccccc23)CC1 | 5.8 | -26.3 | 26.0* | 13.6 | 10.6 | 16.1
COc1ccc(C[C@H]2CN3C(=NC[C@@H]3Cc3ccccc3)N2CCNC(=O)CCC2CCCCC2)cc1 | -15.2 | -41.6 | 33.4* | . | 35.0* | 35.7*
CC(C)Cc1nnc(NC(=O)CSc2nc(-c3ccccc3)cc(=O)[nH]2)s1 | -19.8 | -18.0 | 0.1 | . | . | .
COc1ccc(N(C(=O)C2CCCCC2)S(=O)(=O)c2cccc3cccnc23)cc1 | -1.7 | -7.4 | 31.1* | . | 21.4* | 6.9
CCN(Cc1ccccc1)C(=O)c1nn(-c2ccc(OC)cc2)c(=O)c2c1c1ccccc1n2C | -36.5 | -8.7 | 38.2* | . | 42.5* | 23.6*

Screens (PubChem BioAssay)
